Like-named read-outs stand apart in the source and are kept apart here. Values belong to the compound of their own block, whether it stands above or below them.
Columns and labels:
[1] = assay type: in vivo, human; settings: for Change in AUCss on fostamatinib co-administration with OC / Change in Cmax,ss on fostamatinib co-administration with OC: increase in exposure
[2] = test system: progesterone, luteinizing hormone, follicle-stimulating hormone, sex hormone-binding globulin; experiment: OC interaction study, pharmacodynamics; assay type: in vivo, human
BCRP = settings: read-out: half maximal inhibitory concentration (IC50), BCRP; in vitro; ref AstraZeneca, data on file; cited from earlier work
[3] = Safety and tolerability, all three studies; assay type: in vivo, human
In short: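 Healthy subjects. Safety set was everyone given at least one dose of investigational product, with all available data used. Assessed throughout: incidence and severity of adverse events, clinical laboratory data, vital signs, 12-lead ECG and physical examination. AEs were tabulated by MedDRA. In the statin study, single statin doses were given alone and then with fostamatinib in a two-period, fixed-sequence design.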

[4] = test system: international normalized ratio (INR); experiment: Warfarin interaction study, pharmacodynamics; design: species or system human; settings: in vivo
[5] = for Increase in AUC with fostamatinib / Individual Cmax differences (warfarin alone to warfarin plus fostamatinib): human; for Increase in AUC with fostamatinib / Individual Cmax differences (warfarin alone to warfarin plus fostamatinib) / Individual AUC differences / Prolongation of t½λz: in vivo
[6] = typical value; not determined in the current studies; cited from earlier work
[7] = not given; remark: listed apart in the source
[8] = cited from earlier work
[9] = fostamatinib co-administration with OC

Structure (SMILES): C#C[C@]1(O)CC[C@H]2[C@@H]3CCc4cc(O)ccc4[C@H]3CC[C@@]21C [Ethinyl estradiol, ethinyl estradiol]
AUCss ratio Microgynon + fostamatinib/microgynon alone ([1]; geometric LS mean ratio): 128.2% | Cmax,ss ratio Microgynon + fostamatinib/microgynon alone ([1]; geometric LS mean ratio): 134.3% | Change in AUCss on fostamatinib co-administration with OC [1]: 28% | Change in Cmax,ss on fostamatinib co-administration with OC [1]: 34%

Structure (SMILES): COc1cc(Nc2ncc(F)c(Nc3ccc4c(n3)N(COP(=O)(O)O)C(=O)C(C)(C)O4)n2)cc(OC)c1OC [Fostamatinib, fostamatinib]
Decrease in exposure to follicle-stimulating hormone [2, 9]: ≈ 20% | Decrease in exposure to luteinizing hormone [2, 9]: ≈ 20% | Luteinizing hormone AUCss ratio Microgynon + fostamatinib/microgynon alone ([2]; in vivo): 83.2% | Luteinizing hormone Cmax,ss ratio Microgynon + fostamatinib/microgynon alone ([2]; in vivo): 75.6% | Progesterone AUCss ratio Microgynon + fostamatinib/microgynon alone ([2]; in vivo): 104.3% | Progesterone Cmax,ss ratio Microgynon + fostamatinib/microgynon alone ([2]; in vivo): 99.8% | IC50 (BCRP): 50 nM | Tolerability [3]: well tolerated | AUCINR,0–168 ratio Warfarin + fostamatinib/warfarin alone [4]: 97.0% | INRmax ratio Warfarin + fostamatinib/warfarin alone [4]: 89.7%

Structure (SMILES): C#C[C@]1(O)CC[C@H]2[C@@H]3CCC4=CC(=O)CC[C@@H]4[C@H]3CC[C@@]21CC [Levonorgestrel, levonorgestrel]
AUCss ratio Microgynon + fostamatinib/microgynon alone ([1]; geometric LS mean ratio): 105.1% | Change in AUCss on fostamatinib co-administration with OC [1]: 5% | Change in Cmax,ss on fostamatinib co-administration with OC [1]: −3%

Structure (SMILES): COc1cc(Nc2ncc(F)c(Nc3ccc4c(n3)NC(=O)C(C)(C)O4)n2)cc(OC)c1OC [R406]
Cmax,ss, geometric mean ([5]; Fostamatinib + warfarin): 557 ng/mL | IC50 (BCRP): 31 nM | Cmax,ss, geometric mean ([1]; Fostamatinib + OC, period 2 day 21): 812 ng/mL | Increase in exposure (fostamatinib combined with simvastatin): ≈ 10% | half-life [6]: ~ 14 h | Increase in exposure ([7]; fostamatinib combined with rosuvastatin): ≈ 10%

Structure (SMILES): CC(=O)C[C@H](c1ccccc1)c1c(O)c2ccccc2oc1=O [R-Warfarin, R-warfarin]
Increase in AUC with fostamatinib [5]: 18% | Individual Cmax differences (warfarin alone to warfarin plus fostamatinib) [5]: −16.1 to 22% | Individual AUC differences [5]: 5.0-33.0% | Prolongation of t½λz [5]: approximately 6 h

Structure (SMILES): CC(=O)C[C@@H](c1ccccc1)c1c(O)c2ccccc2oc1=O [S-Warfarin, S-warfarin]
Increase in AUC with fostamatinib [5]: 13% | Individual Cmax differences (warfarin alone to warfarin plus fostamatinib) [5]: −25.6 to 27% | Individual AUC differences [5]: 0.0-36.0% | Prolongation of t½λz [5]: approximately 6 h

More lines, main results first:

Increase in AUC with fostamatinib ([7]; human, in vivo): 96% | Increase in Cmax with fostamatinib ([7]; human, in vivo): 88%
Structure (SMILES): CC(C)c1nc(N(C)S(C)(=O)=O)nc(-c2ccc(F)cc2)c1/C=C/[C@@H](O)C[C@@H](O)CC(=O)O [Rosuvastatin, rosuvastatin]
absorption (restricted by BCRP) [8]: 50%

Decrease in half-life in the presence of fostamatinib (human, in vivo): about 1.5 h | Increase in AUC with fostamatinib (human, in vivo): 74% | Increase in Cmax with fostamatinib (human, in vivo): 83%
Structure (SMILES): CCC(C)(C)C(=O)O[C@H]1C[C@@H](C)C=C2C=C[C@H](C)[C@H](CC[C@@H](O)C[C@@H](O)CC(=O)O)[C@H]21 [Simvastatin acid, simvastatin acid]

Change in tmax with fostamatinib (human, in vivo): marginal change | Decrease in half-life in the presence of fostamatinib (human, in vivo): approximately 3 h | Net apparent reduction in clearance (with fostamatinib): 40.3%
Structure (SMILES): CCC(C)(C)C(=O)O[C@H]1C[C@@H](C)C=C2C=C[C@H](C)[C@H](CC[C@@H]3C[C@@H](O)CC(=O)O3)[C@H]21 [Simvastatin, simvastatin]
